Columns and labels:
[1] = molecular target: T1, Tyrosine-protein kinase JAK3 (Homo sapiens, UniProt P52333); assay: Inhibition of JAK3
T1 sequence (P52333 whole entry): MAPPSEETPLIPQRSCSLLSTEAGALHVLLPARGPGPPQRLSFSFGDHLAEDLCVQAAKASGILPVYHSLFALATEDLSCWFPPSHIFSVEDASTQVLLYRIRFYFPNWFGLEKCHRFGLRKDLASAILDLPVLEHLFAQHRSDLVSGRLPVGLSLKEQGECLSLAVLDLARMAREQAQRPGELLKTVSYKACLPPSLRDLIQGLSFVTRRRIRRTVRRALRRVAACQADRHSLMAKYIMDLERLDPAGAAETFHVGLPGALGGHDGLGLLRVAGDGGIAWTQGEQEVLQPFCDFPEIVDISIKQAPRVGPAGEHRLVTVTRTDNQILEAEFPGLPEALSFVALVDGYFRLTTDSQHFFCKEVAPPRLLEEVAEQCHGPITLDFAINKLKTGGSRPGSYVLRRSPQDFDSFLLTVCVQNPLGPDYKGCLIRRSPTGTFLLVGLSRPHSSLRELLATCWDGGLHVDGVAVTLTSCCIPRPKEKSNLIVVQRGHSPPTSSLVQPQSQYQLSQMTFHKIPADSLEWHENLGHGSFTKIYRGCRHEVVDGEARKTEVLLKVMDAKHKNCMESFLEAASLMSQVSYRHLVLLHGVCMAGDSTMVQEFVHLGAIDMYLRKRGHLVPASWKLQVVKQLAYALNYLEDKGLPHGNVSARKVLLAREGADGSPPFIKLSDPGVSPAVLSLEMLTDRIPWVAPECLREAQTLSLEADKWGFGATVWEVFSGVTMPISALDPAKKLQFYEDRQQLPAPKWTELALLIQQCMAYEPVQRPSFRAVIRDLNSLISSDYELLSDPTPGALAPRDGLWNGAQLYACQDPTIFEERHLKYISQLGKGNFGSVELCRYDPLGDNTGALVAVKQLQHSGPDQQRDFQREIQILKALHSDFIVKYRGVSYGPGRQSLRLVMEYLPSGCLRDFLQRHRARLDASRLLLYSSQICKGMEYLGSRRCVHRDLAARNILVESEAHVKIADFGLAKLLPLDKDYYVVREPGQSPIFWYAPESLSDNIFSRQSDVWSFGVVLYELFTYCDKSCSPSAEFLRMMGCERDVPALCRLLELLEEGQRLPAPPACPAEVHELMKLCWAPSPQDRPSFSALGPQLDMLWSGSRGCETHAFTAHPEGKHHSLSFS

Activated CDC42 kinase 1 = Activated CDC42 kinase 1 (Homo sapiens, UniProt Q07912); assay: Inhibition of Ack1
[2] = molecular target: Vascular endothelial growth factor receptor 2 (Homo sapiens, UniProt P35968); assay: Inhibition of KDR
[3] = molecular target: Tyrosine-protein kinase Lck (Homo sapiens, UniProt P06239); assay: Inhibition of Lck by HTRF assay
T-cell [4] = assay: Inhibition of anti-CD3/CD28-induced IL2 secretion in human T cells; assay type: functional, cell-based
Outline: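 Human T cells stimulated with anti-CD3/CD28, with IL-2 secretion as read-out. IC50 determined.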

Rattus norvegicus = assay: (§1) Half life in Sprague-Dawley rat at 1 mg/kg, iv; assay type: ADME, organism-based; design: dose 1 mg/kg, route intravenous; conditions: in vivo
T-cell [5] = assay: Inhibition of T cell activation in human mixed lymphocyte reaction; assay type: functional, cell-based
[6] = Clearance in Sprague-Dawley rat at 1 mg/kg, iv; assay type: ADME, organism-based; design: dose 1 mg/kg, route intravenous; conditions: in vivo
[7] = as §1; assay type: ADME, organism-based; design: dose 1 mg/kg, route intravenous; conditions: Sprague-Dawley, in vivo
[8] = Volume of distribution at steady state Sprague-Dawley rat at 1 mg/kg, iv; assay type: ADME, organism-based; design: dose 1 mg/kg, route intravenous; conditions: in vivo, read-out: Vdss

Chain of Tyrosine-protein kinase Lck (P06239 whole entry): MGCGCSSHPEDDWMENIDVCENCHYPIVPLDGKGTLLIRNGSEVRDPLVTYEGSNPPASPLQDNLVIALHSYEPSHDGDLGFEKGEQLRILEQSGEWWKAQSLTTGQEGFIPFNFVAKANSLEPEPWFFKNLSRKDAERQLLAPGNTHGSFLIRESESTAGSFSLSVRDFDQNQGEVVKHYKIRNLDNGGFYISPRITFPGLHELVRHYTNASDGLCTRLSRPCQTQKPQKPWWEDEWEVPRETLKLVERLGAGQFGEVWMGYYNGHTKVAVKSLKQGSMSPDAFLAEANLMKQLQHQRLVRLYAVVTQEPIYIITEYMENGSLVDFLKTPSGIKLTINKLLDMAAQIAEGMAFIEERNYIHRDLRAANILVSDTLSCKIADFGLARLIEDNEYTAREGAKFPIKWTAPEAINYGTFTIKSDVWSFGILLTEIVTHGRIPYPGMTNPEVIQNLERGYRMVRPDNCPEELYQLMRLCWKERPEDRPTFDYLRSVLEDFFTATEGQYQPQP
Chain of Activated CDC42 kinase 1 (Q07912 whole entry): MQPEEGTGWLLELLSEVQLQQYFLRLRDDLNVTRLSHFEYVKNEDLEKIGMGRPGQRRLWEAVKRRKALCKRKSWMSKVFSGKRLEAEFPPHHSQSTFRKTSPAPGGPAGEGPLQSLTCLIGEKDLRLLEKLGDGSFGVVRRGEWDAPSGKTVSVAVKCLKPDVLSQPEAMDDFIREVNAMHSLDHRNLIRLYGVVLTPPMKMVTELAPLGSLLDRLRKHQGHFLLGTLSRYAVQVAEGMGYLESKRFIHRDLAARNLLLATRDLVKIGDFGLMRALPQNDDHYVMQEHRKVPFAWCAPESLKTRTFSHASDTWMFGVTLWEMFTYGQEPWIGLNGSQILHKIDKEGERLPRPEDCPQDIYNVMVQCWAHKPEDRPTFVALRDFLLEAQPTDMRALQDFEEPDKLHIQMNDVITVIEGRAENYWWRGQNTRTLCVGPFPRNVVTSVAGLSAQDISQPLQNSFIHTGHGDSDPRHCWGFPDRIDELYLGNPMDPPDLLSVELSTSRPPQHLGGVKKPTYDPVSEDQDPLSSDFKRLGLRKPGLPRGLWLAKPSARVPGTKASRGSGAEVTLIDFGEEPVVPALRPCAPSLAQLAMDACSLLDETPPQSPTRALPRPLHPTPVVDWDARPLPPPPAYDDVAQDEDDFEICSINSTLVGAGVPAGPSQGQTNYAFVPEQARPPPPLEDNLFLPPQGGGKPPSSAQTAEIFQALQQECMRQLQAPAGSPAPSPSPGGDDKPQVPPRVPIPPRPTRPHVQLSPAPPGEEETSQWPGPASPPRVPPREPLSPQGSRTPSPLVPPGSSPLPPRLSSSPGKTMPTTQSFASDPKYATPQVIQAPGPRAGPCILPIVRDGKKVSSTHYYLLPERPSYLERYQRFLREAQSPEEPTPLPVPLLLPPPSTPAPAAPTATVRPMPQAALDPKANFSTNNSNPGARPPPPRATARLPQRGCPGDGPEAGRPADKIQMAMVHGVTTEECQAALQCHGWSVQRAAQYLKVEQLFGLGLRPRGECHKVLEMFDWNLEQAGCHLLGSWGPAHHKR
Chain of Vascular endothelial growth factor receptor 2 (P35968 whole entry): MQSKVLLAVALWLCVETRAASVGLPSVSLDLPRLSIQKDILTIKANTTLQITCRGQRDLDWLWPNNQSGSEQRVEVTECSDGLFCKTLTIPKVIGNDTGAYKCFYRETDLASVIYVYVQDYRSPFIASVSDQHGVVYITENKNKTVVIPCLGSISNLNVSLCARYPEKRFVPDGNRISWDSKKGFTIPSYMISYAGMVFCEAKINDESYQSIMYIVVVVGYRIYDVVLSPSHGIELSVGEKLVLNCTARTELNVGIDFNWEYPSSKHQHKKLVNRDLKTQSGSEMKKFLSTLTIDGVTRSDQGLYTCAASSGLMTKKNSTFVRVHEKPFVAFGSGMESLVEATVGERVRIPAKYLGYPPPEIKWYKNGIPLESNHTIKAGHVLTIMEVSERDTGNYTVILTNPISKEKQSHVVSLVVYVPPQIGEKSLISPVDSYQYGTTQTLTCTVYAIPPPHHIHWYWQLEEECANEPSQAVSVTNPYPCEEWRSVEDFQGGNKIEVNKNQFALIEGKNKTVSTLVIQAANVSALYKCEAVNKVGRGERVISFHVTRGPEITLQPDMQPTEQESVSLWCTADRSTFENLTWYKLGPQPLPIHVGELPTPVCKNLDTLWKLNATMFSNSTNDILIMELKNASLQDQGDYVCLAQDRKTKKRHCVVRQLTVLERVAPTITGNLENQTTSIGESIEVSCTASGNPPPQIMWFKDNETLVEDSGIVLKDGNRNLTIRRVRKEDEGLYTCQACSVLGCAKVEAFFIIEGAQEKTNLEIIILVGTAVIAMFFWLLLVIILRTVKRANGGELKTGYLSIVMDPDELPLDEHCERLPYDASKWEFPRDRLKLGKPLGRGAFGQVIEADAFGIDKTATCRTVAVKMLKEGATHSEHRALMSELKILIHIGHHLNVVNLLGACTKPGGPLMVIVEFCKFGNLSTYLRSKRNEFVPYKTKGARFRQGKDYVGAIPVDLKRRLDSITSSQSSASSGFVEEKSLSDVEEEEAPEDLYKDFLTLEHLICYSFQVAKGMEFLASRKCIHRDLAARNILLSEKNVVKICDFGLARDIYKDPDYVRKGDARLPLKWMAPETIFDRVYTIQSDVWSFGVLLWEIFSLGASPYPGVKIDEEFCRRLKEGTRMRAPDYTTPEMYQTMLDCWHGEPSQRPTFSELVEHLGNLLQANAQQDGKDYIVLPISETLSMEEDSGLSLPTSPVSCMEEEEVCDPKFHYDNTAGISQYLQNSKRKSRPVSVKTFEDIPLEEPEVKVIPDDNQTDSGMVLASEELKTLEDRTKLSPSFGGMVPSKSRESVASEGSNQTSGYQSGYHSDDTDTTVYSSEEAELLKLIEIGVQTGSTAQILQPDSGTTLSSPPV

Row | IC50 [1] [µM] | IC50 (Activated CDC42 kinase 1) [µM] | IC50 [2] [µM] | IC50 [3] [µM] | IC50 (T-cell [4]) [µM] | t1/2 (Rattus norvegicus) [h] | IC50 (T-cell [5]) [µM] | clearance [6] [L/h/kg] | half-life [7] [h] | Vd [8] [L/kg] | SMILES
1 | 0.044 | 0.18 | 0.067 | 0.019 | 0.25 | 3.1 | 0.018 |  |  |  | CC(C)N(CCOc1ccc(-c2oc3nccc(NCCN4CCNCC4)c3c2-c2ccccc2)cc1)C(C)C
2 | 1.4 | 0.93 | 1.7 |  |  |  |  |  |  |  | c1ccc(-c2c(-c3ccc(OCCN4CCCCC4)cc3)oc3nccc(NCCCn4ccnc4)c23)cc1
3 | 0.026 | 0.11 | 4.2 | 2.1 | 5.2 |  | 4 |  |  |  | c1ccc(-c2oc3nccc(NC[C@@H]4CCCO4)c3c2-c2ccccc2)cc1
4 | 0.032 | 0.15 | 0.057 |  | 0.13 |  | 0.014 | 7.7 | 5.3 | 4.7 | c1ccc(-c2c(-c3ccc(OCCN4CCOCC4)cc3)oc3nccc(NCCN4CCNCC4)c23)cc1
5 | 0.11 | 0.17 | 0.21 |  | 0.65 |  | 0.17 |  |  |  | c1ccc(-c2c(-c3ccc(OCCN4CCCC4)cc3)oc3nccc(NCCN4CCNCC4)c23)cc1
6 | 0.025 | 0.084 | 0.16 |  | 0.47 |  | 0.057 | 11.5 | 0.8 | 7.2 | c1ccc(-c2c(-c3ccc(OCCn4ccnc4)cc3)oc3nccc(NCCN4CCNCC4)c23)cc1
7 |  |  | 2.6 |  | 0.71 |  |  |  |  |  | c1ccc(-c2oc3ncnc(NCCN4CCNCC4)c3c2-c2ccccc2)cc1
8 | 0.14 | 0.42 | 0.36 |  | 1.2 |  | 0.62 | 1.2 | 1.5 | 2.3 | c1ccc(-c2oc3nccc(NCCN4CCNCC4)c3c2-c2ccccc2)cc1
9 | 0.071 | 0.12 | 0.1 | 0.029 | 0.51 |  | 0.061 | 11.3 | 4.7 | 60 | c1ccc(-c2c(-c3ccc(OCCN4CCCCC4)cc3)oc3nccc(NCCN4CCNCC4)c23)cc1
10 | 0.08 | 0.18 | 4.7 | 1.6 |  |  |  |  |  |  | c1ccc(-c2c(-c3ccc(OCCN4CCCCC4)cc3)oc3nccc(NCCc4ccncc4)c23)cc1
11 | 0.037 | 0.02 | 0.37 |  |  |  |  |  |  |  | c1ccc(-c2c(-c3ccc(OCCN4CCCCC4)cc3)oc3nccc(NCCc4cccnc4)c23)cc1

From ChEMBL document CHEMBL1139139, “Discovery of novel 2,3-diarylfuro[2,3-b]pyridin-4-amines as potent and selective inhibitors of Lck: synthesis, SAR, and pharmacokinetic properties” (Bioorg Med Chem Lett, 2007)
